Converted amounts (≈) assume the structure as drawn.
How the values were obtained:
Type in all cases: functional
Aspergillus fumigatus [1] = test: Antifungal activity against Aspergillus fumigatus ATCC 46913 after 72 hr by broth microdilution method; details: ATCC 46913, 72 h
Method in brief: (§1)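 Molds were grown 7 days on SDA at 25–28 °C, and conidia were harvested in sterile 0.85% NaCl. Conidia were counted by hemocytometer and adjusted to about 5 × 10^6 conidia/mL. Microdilution used Sabouraud broth in 96-well plates with compound at 2048 to 8 μg/mL and about 2.5 × 10^5 conidia/mL per well. Plates were incubated at 25–28 °C for 72 h, with readings confirmed at 7 days. Amphotericin B was the reference.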

Aspergillus fumigatus [2] = test: Antifungal activity against Aspergillus fumigatus IPP 210 after 72 hr by broth microdilution method; details: IPP 210, 72 h; method in brief: as §1
Aspergillus fumigatus [3] = test: Antifungal activity against Aspergillus fumigatus ATCC 16913 after 72 hr by broth microdilution method; details: for MIC: Aspergillus fumigatus, ATCC 16913, 72 h; method in brief: as §1
Aspergillus flavus [4] = test: Antifungal activity against Aspergillus flavus LM 210 after 72 hr by broth microdilution method; details: LM 210, 72 h; method in brief: as §1
Aspergillus flavus [5] = test: Antifungal activity against Aspergillus flavus ATCC 16013 after 72 hr by broth microdilution method; details: ATCC 16013, 72 h; method in brief: as §1
Aspergillus flavus [6] = test: Antifungal activity against Aspergillus flavus LM 247 after 72 hr by broth microdilution method; details: LM 247, 72 h; method in brief: as §1
Aspergillus fumigatus [7] = test: Antifungal activity against Aspergillus fumigatus ATCC 40640 after 72 hr by broth microdilution method; details: ATCC 40640, 72 h; method in brief: as §1
Aspergillus flavus [8] = test: Antifungal activity against Aspergillus flavus LM 26 after 72 hr by broth microdilution method; details: LM 26, 72 h; method in brief: as §1

Structure (SMILES)	MIC (Aspergillus fumigatus [1]) [µg/mL]	MIC (Aspergillus fumigatus [2]) [µg/mL]	log(1/MIC) (Aspergillus fumigatus [3])	MIC (Aspergillus fumigatus [3]) [µg/mL]	MIC (Aspergillus flavus [4]) [µg/mL]	MIC (Aspergillus flavus [5]) [µg/mL]	MIC (Aspergillus flavus [6]) [µg/mL]	MIC (Aspergillus fumigatus [7]) [µg/mL]	MIC (Aspergillus flavus [8]) [µg/mL]
C=CCOc1ccc2oc(=O)ccc2c1	≥ 2050	≥ 2050	1.99	≥ 2050	≥ 2050	≥ 2050	≥ 2050	≥ 2050	≥ 2050
C=CCOc1cc(=O)oc2ccccc12	32 (≈ 158 µM)	64 (≈ 317 µM)	3.8	32 (≈ 158 µM)	32 (≈ 158 µM)	32 (≈ 158 µM)	1020 (≈ 5060 µM)	32 (≈ 158 µM)	64 (≈ 317 µM)
CC(C)=CCOc1ccc2oc(=O)ccc2c1	≥ 2050	≥ 2050	2.05	≥ 2050	≥ 2050	≥ 2050	≥ 2050	≥ 2050	≥ 2050
CC(C)=CCC/C(C)=C/COc1ccc2oc(=O)ccc2c1	≥ 2050	≥ 2050	2.16	≥ 2050	≥ 2050	≥ 2050	≥ 2050	≥ 2050	≥ 2050
CC(=O)Oc1ccc2oc(=O)ccc2c1	256 (≈ 1250 µM)	256 (≈ 1250 µM)	2.89	256 (≈ 1250 µM)	256 (≈ 1250 µM)	256 (≈ 1250 µM)	256 (≈ 1250 µM)	256 (≈ 1250 µM)	256 (≈ 1250 µM)
CC(=O)Oc1cc(=O)oc2ccccc12	16 (≈ 78.4 µM)	16 (≈ 78.4 µM)	4.1	16 (≈ 78.4 µM)	16 (≈ 78.4 µM)	16 (≈ 78.4 µM)	16 (≈ 78.4 µM)	16 (≈ 78.4 µM)	16 (≈ 78.4 µM)
O=c1ccc2c([N+](=O)[O-])c(O)c([N+](=O)[O-])cc2o1	512 (≈ 2030 µM)	512 (≈ 2030 µM)	2.69	512 (≈ 2030 µM)	512 (≈ 2030 µM)	512 (≈ 2030 µM)	512 (≈ 2030 µM)	512 (≈ 2030 µM)	512 (≈ 2030 µM)
O=c1oc2ccccc2c(O)c1[N+](=O)[O-]	1020 (≈ 4940 µM)	1020 (≈ 4940 µM)	2.3	1020 (≈ 4940 µM)	1020 (≈ 4940 µM)	1020 (≈ 4940 µM)	1020 (≈ 4940 µM)	1020 (≈ 4940 µM)	1020 (≈ 4940 µM)
O=c1oc2ccccc2cc1O [3-HYDROXYCOUMARIN]	64 (≈ 395 µM)	64 (≈ 395 µM)	3.4	64 (≈ 395 µM)	128 (≈ 789 µM)	128 (≈ 789 µM)	128 (≈ 789 µM)	64 (≈ 395 µM)	128 (≈ 789 µM)
O=c1cc(O)c2ccccc2o1 [4-HYDROXYCOUMARINS]	≥ 2050	≥ 2050	1.89	≥ 2050	≥ 2050	≥ 2050	≥ 2050	≥ 2050	≥ 2050
CC(=O)Oc1ccc2ccc(=O)oc2c1 [7-ACETOXYCOUMARIN]	64 (≈ 313 µM)	64 (≈ 313 µM)	3.5	64 (≈ 313 µM)	64 (≈ 313 µM)	64 (≈ 313 µM)	128 (≈ 627 µM)	64 (≈ 313 µM)	64 (≈ 313 µM)
C=CCOc1ccc2ccc(=O)oc2c1 [7-ALLYLOXYCOUMARIN]	64 (≈ 317 µM)	64 (≈ 317 µM)	3.49	64 (≈ 317 µM)	64 (≈ 317 µM)	64 (≈ 317 µM)	256 (≈ 1270 µM)	64 (≈ 317 µM)	64 (≈ 317 µM)
CC(C)=CCOc1ccc2ccc(=O)oc2c1 [7-PRENYLOXYCOUMARIN]	128 (≈ 556 µM)	128 (≈ 556 µM)	3.25	128 (≈ 556 µM)	1020 (≈ 4450 µM)	1020 (≈ 4450 µM)	1020 (≈ 4450 µM)	128 (≈ 556 µM)	1020 (≈ 4450 µM)
CC(C)=CCC/C(C)=C/COc1ccc2ccc(=O)oc2c1 [AURAPTENE]	≥ 2050	≥ 2050	2.16	≥ 2050	≥ 2050	≥ 2050	≥ 2050	≥ 2050	≥ 2050
O=c1ccc2cc(O)c(O)cc2o1 [ESCULETIN]	≥ 2050	≥ 2050	1.93	≥ 2050	≥ 2050	≥ 2050	≥ 2050	≥ 2050	≥ 2050
COc1cc2ccc(=O)oc2cc1O [SCOPOLETIN]	≥ 2050	≥ 2050	1.97	≥ 2050	≥ 2050	≥ 2050	≥ 2050	≥ 2050	≥ 2050
O=c1ccc2ccc(O)cc2o1 [UMBELLIFERONE]	≥ 2050	≥ 2050	1.89	≥ 2050	≥ 2050	≥ 2050	≥ 2050	≥ 2050	≥ 2050

Now from value to compound:

MIC (Aspergillus fumigatus [1]) [µg/mL]	MIC (Aspergillus fumigatus [2]) [µg/mL]	log(1/MIC) (Aspergillus fumigatus [3])	MIC (Aspergillus fumigatus [3]) [µg/mL]	MIC (Aspergillus flavus [4]) [µg/mL]	MIC (Aspergillus flavus [5]) [µg/mL]	MIC (Aspergillus flavus [6]) [µg/mL]	MIC (Aspergillus fumigatus [7]) [µg/mL]	MIC (Aspergillus flavus [8]) [µg/mL]	Structure (SMILES)
512 (≈ 2060 µM)	512 (≈ 2060 µM)	2.68	512 (≈ 2060 µM)	512 (≈ 2060 µM)	512 (≈ 2060 µM)	512 (≈ 2060 µM)	512 (≈ 2060 µM)	512 (≈ 2060 µM)	CCOC(=O)COc1ccc2ccc(=O)oc2c1
16 (≈ 77.2 µM)	16 (≈ 77.2 µM)	4.11	16 (≈ 77.2 µM)	16 (≈ 77.2 µM)	16 (≈ 77.2 µM)	16 (≈ 77.2 µM)	16 (≈ 77.2 µM)	16 (≈ 77.2 µM)	O=c1ccc2cc([N+](=O)[O-])c(O)cc2o1
≥ 2050	≥ 2050	1.89	≥ 2050	≥ 2050	≥ 2050	≥ 2050	≥ 2050	≥ 2050	O=c1ccc2cc(O)ccc2o1 [6-HYDROXYCOUMARIN]
2 (≈ 2.16 µM)	2 (≈ 2.16 µM)		2 (≈ 2.16 µM)	2 (≈ 2.16 µM)	2 (≈ 2.16 µM)	8 (≈ 8.66 µM)	2 (≈ 2.16 µM)	512 (≈ 554 µM)	C[C@@H]1[C@H](O)[C@@H](C)/C=C/C=C/C=C/C=C/C=C/C=C/C=C/[C@H](O[C@@H]2O[C@H](C)[C@@H](O)[C@H](N)[C@@H]2O)C[C@@H]2O[C@](O)(C[C@@H](O)C[C@@H](O)[C@H](O)CC[C@@H](O)C[C@@H](O)CC(=O)O[C@H]1C)C[C@H](O)[C@H]2C(=O)O [AMPHOTERICIN B]
1020 (≈ 5390 µM)	1020 (≈ 5390 µM)	2.26	1020 (≈ 5390 µM)	1020 (≈ 5390 µM)	1020 (≈ 5390 µM)	≥ 2050	1020 (≈ 5390 µM)	1020 (≈ 5390 µM)	O=C(O)c1cc2ccccc2oc1=O [COUMARIN-3-CARBOXYLIC ACID]
1020 (≈ 7010 µM)	1020 (≈ 7010 µM)	2.15	1020 (≈ 7010 µM)	1020 (≈ 7010 µM)	1020 (≈ 7010 µM)	1020 (≈ 7010 µM)	1020 (≈ 7010 µM)	1020 (≈ 7010 µM)	O=c1ccc2ccccc2o1 [COUMARIN]
≥ 2050	≥ 2050	2.21	≥ 2050	≥ 2050	≥ 2050	≥ 2050	≥ 2050	≥ 2050	O=c1oc2ccccc2c(O)c1Cc1c(O)c2ccccc2oc1=O [DICUMAROL]
≥ 2050	≥ 2050	2	≥ 2050	≥ 2050	≥ 2050	≥ 2050	≥ 2050	≥ 2050	COc1cc2ccc(=O)oc2c(O)c1O [FRAXETIN]
